In ChEMBL document CHEMBL4414603, “Extracellular vs Intracellular Delivery of CO: Does It Matter for a Stable, Diffusible Gasotransmitter?” (J Med Chem, 2019):
pIC50: −log10 of the molar value. The source made the active and inactive calls. The calls are words filed in the database; no cut-off is given here.

Columns and labels:
[1] = test system: RAW264.7; assay: Antiinflammatory activity in mouse RAW264.7 cells assessed as reduction in LPS-induced TNF-alpha level up to 1 uM incubated for 4 hrs prior to 460 nm LED light illumination for 1 hr followed by 6 hrs incubation under dark condition and subsequent LPS-stimulation and measured after 1 hr by ELISA; assay type: functional, cell-based
Summary of the method: (§1)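 RAW 264.7 cells seeded at 1.0×10^4/well, 24 h; compound 0.04–50 μM (0.4% DMSO vehicle) for 4 h without light; one plate then given blue LED (66,351 lx) 1 h at 37 °C. Both plates held 6 h dark at 37 °C, then E. coli O127:B8 LPS 1 μg/mL final for 1 h; supernatant TNF-α by mouse ELISA; 3 experiments, 2 technical replicates, mean ± SEM.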

[2] = Absorption property of the compound in DMSO assessed as reduction in absorption wavelength at 0.05 mmol incubated for 14 hrs under 419 nm light illumination; assay type: physicochemical
[3] = test system: RAW264.7; assay: Cytotoxicity against mouse RAW264.7 cells assessed as reduction in cell viability incubated for 1 hr under 460 nm LED light illumination and measured after 23 hrs by MTT assay; assay type: cell-based; settings: for Activity: mouse, raw264.7
Summary of the method: (§2)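 RAW 264.7 cells (within 5 passages, phenol-red-free DMEM-F12K, 10% FBS) seeded at 1.0×10^4/well for 24 h, then dosed 0.08–100 μM (≤0.4% DMSO). Light arm: blue LED array (66,351 lx) 1 h, then 23 h more; dark arm kept unlit. MTT 4 h, formazan in DMSO, A560 minus A750, normalised to vehicle; 3 biological × 3 technical replicates, mean ± SEM.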

[4] = target: T1, Albumin (Bos taurus, UniProt P02769); assay: Binding affinity to bovine serum albumin at pH 7.4 TRIS buffer by fluorescence based Stern-Volmer plot analysis; assay type: ADME; settings: cattle, isolated protein
Summary of the method: (§3)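 Tryptophan fluorescence quench of BSA (1.4 μM) in TRIS buffer pH 7.4 at 295 K, excitation 282 nm, titrated with compound at 0–22.4 μM; data fitted by Stern-Volmer and modified Stern-Volmer plots.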

[5] = test system: RAW264.7; assay: Antiinflammatory activity in mouse RAW264.7 cells assessed as reduction in LPS-induced TNF-alpha expression at up to 50 uM preincubated for 4 hrs followed by 6 hrs incubation under dark condition and subsequent LPS-stimulation and measured after 1 hr by ELISA; assay type: functional, cell-based; summary of the method: as §1
[6] = Drug uptake in mouse RAW264.7 cells assessed as intracellular accumulation at 50 uM after 4 hrs by Hoechst 33342 staining based fluorescence inverted microscopic method; assay type: ADME, cell-based; settings: raw264.7, 4 h
Summary of the method: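 RAW 264.7 cells seeded at 1.0×10^4 cells/[…] in chamber slides, adhered 24 h, exposed to 50 μM compound (from 25 mM DMSO stock; 0.4% DMSO final) 4 h with minimal light; Hoechst 33342 15 min, three PBS washes; imaged at 20x, blue channel ex 310–390/em 420–470 nm.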

[7] = Drug metabolism in mouse RAW264.7 cells assessed as CO release at 50 uM incubated 4 hrs prior to compound washout followed by 1-Ac addition for 30 mins and subsequent 460 nm LED light illumination for 1 hr by Hoechst 33342 dye based fluorescence assay; assay type: ADME, cell-based; settings: raw264.7, 4 h
Summary of the method: (§4)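 RAW 264.7 cells on chamber slides given 50 μM compound 4 h, then washed 3x with plain medium or left unwashed; Nile red CO sensor 1-Ac 5 μM final (0.2% DMSO) 30 min; blue LED (66,351 lx, 2 cm) 1 h at 37 °C, then 1 h dark at 37 °C; Hoechst 33342 stain; red channel ex 550–600/em 598–660 nm.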

[8] = target: T1, Albumin; assay: Binding affinity to bovine serum albumin at pH 7.4 TRIS buffer at 1:1 ratio of compound to protein by fluorescence based assay; assay type: ADME; settings: cattle, isolated protein; summary of the method: as §3
[9] = Drug metabolism in DMSO assessed as CO release at 0.05 mmol incubated for 24 hrs under 419 nm light illumination
[10] = test system: RAW264.7; assay: Dark toxicity against mouse RAW264.7 cells assessed as reduction in cell viability up to 100 uM after 24 hrs by MTT assay; assay type: cell-based; settings: raw264.7, 24 h; summary of the method: as §2
[11] = Solubility of the compound in FBS supplemented DMEM-F12 medium at < 50 mM; assay type: physicochemical
[12] = Drug uptake in mouse RAW264.7 cells assessed as extracellular accumulation at 50 uM incubated for 4 hrs under dark condition followed by compound washout by Hoechst 33342 staining based fluorescence inverted microscopic method; assay type: ADME, cell-based; settings: raw264.7, 4 h
Summary of the method: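 After 4 h dark incubation of RAW 264.7 cells with 50 μM compound, cells washed with medium containing 10% FBS; pooled washes read by fluorescence (ex 410 nm, slit 3.0 nm) against a 50 μM standard.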

[13] = test system: RAW264.7; assay: Cytotoxicity against mouse RAW264.7 cells assessed as reduction in cell viability up to 100 uM incubated for 1 hr under 460 nm LED light illumination and measured after 23 hrs by MTT assay; assay type: cell-based; settings: raw264.7, 1 h; summary of the method: as §2
[14] = Drug metabolism in DMSO assessed as sodium 7-(benzoyloxy)-6-carboxynaphthalene-1-sulfonate metabolite formation at […] after 24 hrs illuminated with visible light by 1H-NMR analysis
Summary of the method: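 Roughly 0.05 mmol compound in 5.0 mL DMSO, under air, irradiated in a photoreactor with 419 nm lamps (2,450 lx) until the lowest-energy absorption band disappeared (~24 h); photoproduct then characterised.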

[15] = Emission property of the compound in pH 7.4 PBS buffer assessed as excited state emission wavelength at 100 uM; assay type: physicochemical; settings: pH 7.4, 100 µM
[16] = Absorption property of the compound in 10% FBS supplemented DMEM-F12 medium assessed as absorption wavelength at 100 uM; assay type: physicochemical
[17] = Absorption property of the compound in pH 7.4 PBS buffer assessed as absorption wavelength at 100 uM; assay type: physicochemical; settings: pH 7.4, 100 µM
[18] = Drug metabolism in DMSO assessed as sodium 7-(benzoyloxy)-6-carboxynaphthalene-1-sulfonate metabolite formation at 0.05 mmol incubated for 24 hrs under 419 nm light illumination by 13C-NMR analysis
[19] = Absorption property of the compound in DMSO assessed as minimum absorption wavelength at 100 uM; assay type: physicochemical
[20] = Solubility of the compound in DMSO at < 50 mM; assay type: physicochemical
[21] = Stability of the compound in FBS supplemented DMEM-F12 medium incubated for >= 1 month under dark condition
[22] = Emission property of the compound in 10% FBS supplemented DMEM-F12 medium assessed as emission wavelength at 100 uM; assay type: physicochemical
Summary of the method: (§5)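 Emission spectra recorded at 0.1 mM in water, 10 mM PBS pH 7.4, or DMEM/F12K with 10% FBS; excitation 410 nm or 467 nm, slit width 3.0 nm.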

[23] = Drug metabolism in mouse RAW264.7 cells assessed as CO release at 50 uM preincubated 4 hrs followed by 1-Ac addition for 30 mins and subsequent 460 nm LED light illumination for 1 hr by Hoechst 33342 dye based fluorescence assay; assay type: ADME, cell-based; settings: raw264.7, 50 µM; summary of the method: as §4
[24] = Absorption property of the compound in water assessed as absorption wavelength at 100 uM; assay type: physicochemical; settings: buffer
[25] = Emission property of the compound in DMSO assessed as excited state emission wavelength at 100 uM; assay type: physicochemical
[26] = Stability of the compound in water incubated for >= 1 month under dark condition; assay type: physicochemical; settings: buffer
[27] = Drug metabolism in DMSO assessed as sodium 7-(benzoyloxy)-6-carboxynaphthalene-1-sulfonate metabolite formation at 0.05 mmol incubated for 24 hrs under 419 nm light illumination by 2D-COSY analysis
[28] = Drug metabolism in DMSO assessed as sodium 7-(benzoyloxy)-6-carboxynaphthalene-1-sulfonate metabolite formation at 0.05 mmol incubated for 24 hrs under 419 nm light illumination by HSQC analysis
[29] = Solubility of the compound in water at < 50 mM; assay type: physicochemical; settings: buffer
[30] = Emission property of the compound in DMSO assessed as tautomeric state emission wavelength at 100 uM; assay type: physicochemical
[31] = Emission property of the compound in 10% FBS supplemented DMEM-F12 medium assessed as excitation wavelength; assay type: physicochemical
[32] = Drug metabolism in DMSO assessed as sodium 7-(benzoyloxy)-6-carboxynaphthalene-1-sulfonate metabolite formation at 0.05 mmol incubated for 24 hrs under 419 nm light illumination by FTIR analysis
[33] = Emission property of the compound in water assessed as emission wavelength at 100 uM; assay type: physicochemical; settings: buffer; summary of the method: as §5
[34] = Stability of the compound in PBS buffer incubated for >= 1 month under dark condition; assay type: physicochemical
[35] = Stability of the compound in DMSO incubated for >= 1 month under dark condition; assay type: physicochemical
[36] = Solubility of the compound in PBS buffer at < 50 mM; assay type: physicochemical
[37] = Drug metabolism in DMSO assessed as sodium 7-(benzoyloxy)-6-carboxynaphthalene-1-sulfonate metabolite formation at 0.05 mmol incubated for 24 hrs under 419 nm light illumination by HMBC analysis
[38] = Drug metabolism in DMSO assessed as sodium 7-(benzoyloxy)-6-carboxynaphthalene-1-sulfonate metabolite formation at 0.05 mmol incubated for 24 hrs under 419 nm light illumination by ESI/APCI-MS analysis

T1 sequence (P02769 whole entry): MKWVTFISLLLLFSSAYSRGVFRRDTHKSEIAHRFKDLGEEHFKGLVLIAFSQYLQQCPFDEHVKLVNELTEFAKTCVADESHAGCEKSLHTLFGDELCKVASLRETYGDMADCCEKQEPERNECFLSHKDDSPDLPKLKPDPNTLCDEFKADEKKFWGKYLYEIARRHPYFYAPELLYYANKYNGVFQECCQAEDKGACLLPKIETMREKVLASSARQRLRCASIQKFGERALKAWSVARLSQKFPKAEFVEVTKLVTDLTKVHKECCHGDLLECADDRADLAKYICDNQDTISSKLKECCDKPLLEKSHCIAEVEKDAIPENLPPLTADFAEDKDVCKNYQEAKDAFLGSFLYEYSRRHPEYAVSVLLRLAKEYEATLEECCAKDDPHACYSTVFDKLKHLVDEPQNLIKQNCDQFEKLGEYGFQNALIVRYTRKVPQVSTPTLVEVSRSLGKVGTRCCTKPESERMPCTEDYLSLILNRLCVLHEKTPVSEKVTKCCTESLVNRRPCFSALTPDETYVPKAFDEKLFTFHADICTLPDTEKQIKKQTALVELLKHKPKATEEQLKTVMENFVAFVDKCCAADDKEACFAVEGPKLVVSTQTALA

Q: Which Activity [1] does the source give for `O=c1c(O)c(-c2ccccc2)oc2cc3ccccc3cc12` here?
A: Active

Q: And the Activity [2]?
A: Active

Q: What about the pIC50 ([3]; Mus musculus, RAW264.7) of the same compound?
A: 4.65

Q: And the Ka [4]?
A: 3.2 ×10³ /M

Q: What about the Activity [5] of the same compound?
A: Active

Q: What about the Drug uptake [6] of the same compound?
A: Active

Q: And the Drug metabolism [7]?
A: Metabolite_Detected

Q: What about the Activity [8] of the same compound?
A: Active

Q: What about the Drug metabolism [9] of the same compound?
A: Metabolite detected

Q: What about the Activity [10] of the same compound?
A: Non-Toxic

Q: Which Activity [3] does the source give for `O=C(Oc1cc2c(S(=O)(=O)O)cccc2cc1C(=O)O)c1ccccc1` here?
A: Non-Toxic

Q: For `O=C(Oc1cc2ccccc2cc1C(=O)O)c1ccccc1`, which Activity [3] is on record?
A: Non-Toxic

Q: With `O=c1c(O)c(-c2ccccc2)oc2cc3c(S(=O)(=O)[O-])cccc3cc12.[Na+]` as the compound, how does the solubility [11] read?
A: Soluble

Q: What about the Drug uptake [12] of the same compound?
A: Not Active

Q: And the Activity [13]?
A: Non-Toxic

Q: And the Drug metabolism [14]?
A: Metabolite detected

Q: And the Activity [15]?
A: 410 nm

Q: And the Activity [16]?
A: 450 to 500 nm

Q: What about the Activity [1] of the same compound?
A: Active

Q: What about the Activity [17] of the same compound?
A: 450 to 500 nm

Q: And the Drug metabolism [18]?
A: Metabolite detected

Q: What about the Activity [19] of the same compound?
A: 410 nm

Q: What about the solubility [20] of the same compound?
A: Soluble

Q: And the Stability [21]?
A: Stable

Q: And the Activity [22]?
A: 600 nm

Q: And the Drug metabolism [23]?
A: Metabolite_Detected

Q: And the Activity [24]?
A: 450 to 500 nm

Q: What about the Activity [25] of the same compound?
A: 480 nm

Q: And the Ka [4]?
A: 4.1 ×10⁵ /M

Q: What about the Activity [5] of the same compound?
A: Active

Q: What about the Stability [26] of the same compound?
A: Stable

Q: What about the Drug metabolism [27] of the same compound?
A: Metabolite detected

Q: And the Drug metabolism [28]?
A: Metabolite detected

Q: What about the solubility [29] of the same compound?
A: Soluble

Q: What about the Activity [30] of the same compound?
A: 610 nm

Q: And the Activity [31]?
A: 467 nm

Q: And the Drug metabolism [32]?
A: Metabolite detected

Q: And the Drug uptake [6]?
A: Not Active

Q: And the Drug metabolism [7]?
A: Metabolite_Detected

Q: And the Activity [8]?
A: Active

Q: What about the Activity [33] of the same compound?
A: 560 nm

Q: And the Stability [34]?
A: Stable

Q: And the Stability [35]?
A: Stable

Q: What about the solubility [36] of the same compound?
A: Soluble

Q: And the Drug metabolism [9]?
A: Metabolite detected

Q: And the Drug metabolism [37]?
A: Metabolite detected

Q: What about the Activity [10] of the same compound?
A: Non-Toxic

Q: And the Drug metabolism [38]?
A: Metabolite detected
